Runt-CBFb FRET: blocks binding of human RUNX1 Runt domain to CBFb | inhibition, % at 20 µM | Q01196+Q13951 | AID 1496 | actives 0.46% (n = 220,000) | Cerulean-Runt/Venus-CBFb FRET ratio 530/480, 1 h;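 active means inhibition over about 50% at 20 µM in the single-dose screen, limit read from the data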;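 further: 0% = DMSO wells and 100% = excess unlabeled CBFb competitor control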
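System: Cerulean-labeled Runt domain protein | Quantity: 100 nM of each labeled protein | Schedule: 1 h compound exposure, room temperature | Detection: Fluorescence energy transfer, 422 nm excitation, 530/480 nm emission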
Runt-SMMHC FRET: blocks binding of human RUNX1 Runt domain to CBFb-SMMHC; Cerulean-Runt/Venus-CBFb-SMMHC FRET ratio 530/480, 1 h; inhibition, % at 20 µM; AID 1434; actives 0.74% (n = 220,000);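 active means mean inhibition across duplicate retests at 20 µM reaching about 50%, limit read from the data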;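 further: 0% = DMSO wells and 100% = wells with excess untagged CBFb-SMMHC; inhibitors lower the FRET ratio by blocking Runt binding to CBFb-SMMHC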
RanGTP-Imp inh: disruptors of Ran-importin-beta complex formation – biochemical, FRET, CFP-Ran, YFP-importin-beta, homogeneous, primary screen; cell-free CFP-Ran/YFP-importin-beta FRET ratio; actives 1.1% (n = 300,000); inhibition, % (no concentration beside the values);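 active means more than half of the replicate wells show a fall in the fluorescence ratio signal beyond about 16%, limit read from the data, passing the limit was not always enough; inconclusive means exactly half of the replicate wells pass the set limit; inactive means fewer than half of replicates pass the limit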;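 further: 0% = DMSO wells and 100% = Ran loaded with GDP instead of GTP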
Hck Nef HTS: blocks Nef-activated human Hck kinase; P08631; Recombinant Hck-YEEI plus Nef, Z-Lyte FRET kinase assay; inhibition, % at 20 µM; actives 0.68% (n = 220,000);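 active means Hck-Nef kinase inhibition above about 50%, limit read from the data; inactive means inhibition below that limit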;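 further: 0% = DMSO with Hck plus Nef and 100% = Hck alone without Nef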
Target sequence (P08631 whole entry, looked up): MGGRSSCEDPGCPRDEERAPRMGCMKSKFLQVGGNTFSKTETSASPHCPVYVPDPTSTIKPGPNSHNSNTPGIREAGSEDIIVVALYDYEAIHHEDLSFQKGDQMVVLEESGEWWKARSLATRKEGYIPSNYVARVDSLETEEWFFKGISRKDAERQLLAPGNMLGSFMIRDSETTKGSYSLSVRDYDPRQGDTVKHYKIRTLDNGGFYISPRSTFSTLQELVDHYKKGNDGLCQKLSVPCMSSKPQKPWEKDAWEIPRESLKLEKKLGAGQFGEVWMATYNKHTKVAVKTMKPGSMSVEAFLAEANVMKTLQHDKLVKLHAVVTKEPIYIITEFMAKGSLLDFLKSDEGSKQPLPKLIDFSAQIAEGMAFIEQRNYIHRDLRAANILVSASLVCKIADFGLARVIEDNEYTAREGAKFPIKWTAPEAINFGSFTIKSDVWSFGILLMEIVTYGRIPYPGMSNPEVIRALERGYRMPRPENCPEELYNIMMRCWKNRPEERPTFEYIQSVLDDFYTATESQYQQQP
* hit, by the source's call; u = inconclusive; x = not tested or not shown. Most compounds without a hit are left out; they make up all but 1.8% or so of the library.

SMILES	Runt-CBFb FRET	Runt-SMMHC FRET	RanGTP-Imp inh	Hck Nef HTS
CCOC(=O)C1=C(CSc2nc3c(cc2C#N)CN(C)CC3)OC(N)=C(C#N)C1c1ccccc1 (stereo unspecified)	45	104*	32*	3
Cc1ccc[n+](CC(=O)Nc2ccc([N+](=O)[O-])cc2Cl)c1	0	9	176*	1
COC(=O)C1CCN(C(=O)c2cc3c(=O)n4cccc(C)c4nc3n2Cc2ccccc2)CC1	-1	5	1	21
NC(=O)c1cc2ccc(O)cc2oc1=Nc1ccccc1	12	65*	176*	46
Cc1cc(=O)oc2cc(NS(=O)(=O)c3ccc(F)cc3)ccc12	25	67*	3	106*
CCn1nc(NC(=O)c2ccccn2)c2cc3cc(C)ccc3nc21	48	82*	89*	23
COC(=O)C1=C(C)NC2=C(C(=O)C(C(=O)OC)C(c3ccc(OC)cc3)C2)C1c1ccccn1 (stereo unspecified)	35	70*	12	23
COc1ccc(NC(=O)Nc2ccccn2)cc1OC	-1	-4	27*	21
COc1ccc(N2CCN(c3ncnc4c3[nH]c3ccccc34)CC2)cc1	-2	-2	19*	1
CS(=O)(=O)c1cccc(C(=O)Nc2ccc3c(c2)OCCCO3)c1	x	x	-1	x
COc1ccc(/C=C2\CCc3c2nc2ccccc2c3C(=O)O)cc1OC	10	82	-26	-211
Cc1ccc(C(=O)Oc2ccc3ccc(=O)oc3c2)cc1	x	x	-1	x
Cc1ccc(S(=O)(=O)c2c(N)n(CCCO)c3nc4ccccc4nc23)cc1	9	29	8	81*
Cc1ccc2nc(-c3ccccc3)c(-c3ccccc3)nc2c1	-1	0	-4	15
COc1ccccc1-n1c(SCC(=O)OC(C)C)nc2cccnc21	-2	-4	-1	23
CCn1nc(NC(=O)Cc2ccc(OC)cc2)c2cc3cccc(C)c3nc21	82*	82*	24*	23
CCOc1cc(/C=C(\C#N)C(=O)Nc2cccc(C(=O)O)c2)ccc1OCc1ccccc1Cl	x	x	78*	x
Cc1cccc(OCC(=O)Nc2ccccc2-c2ccccc2)c1	-4	-3	1	4
CCn1c(=N)c(C(=O)NC)cc2c(=O)n3cccc(C)c3nc21	19	58*	x	x
CCN(CC)c1ccc2cc(C=O)c(=O)oc2c1	17	60*	126*	6
Cc1ccc(C)c(-n2c(-c3ccco3)n[nH]c2=S)c1	x	x	15*	x
O=C(Nc1nccs1)c1ccc(S(=O)(=O)N2CCOCC2)cc1	2	3	-3	1
COc1cc(/C=C(\C#N)C(=O)NC(C)C)cc(Cl)c1O	33	63*	-3	17
O=C(NCC1CCCO1)c1ccc([N+](=O)[O-])s1 (stereo unspecified)	x	x	-1	x
COc1cccc(/C=C2\CCCCC2=O)c1	x	x	0	x
SMILES	Runt-CBFb FRET	Runt-SMMHC FRET	RanGTP-Imp inh	Hck Nef HTS
Cc1ccc(NS(=O)(=O)c2ccc(-n3cccn3)cc2)nc1	x	x	4	x
CCOC(=O)CCNC(=O)N1CCCC(Cc2ccccc2)(C(=O)OCC)C1 (stereo unspecified)	x	x	-2	x
Cn1c(/C(C#N)=C/c2ccc(O)cc2)nc2ccccc21	13	-3	28*	-17
O=S(=O)(Nc1nc2ccccc2nc1NCc1ccco1)c1ccc(F)cc1	1	-2	6	13
CC(C)CC1(C)N=C(c2ccccc2)C(=S)N1 (stereo unspecified)	-1	-2	3	21
Cn1cccc1/C=C1\Cc2ccccc2C1=O	19	33	75*	19
Cc1cccn2c(=O)c3cc(C#N)c(=O)n(-c4c(C)n(C)n(-c5ccccc5)c4=O)c3nc12	14	49	2	10
CNc1cc(C)c(C#N)c2nc3ccccc3n12	x	x	8	x
CC(=O)Nc1ccc(NC2=CC(=O)CC(C)(C)C2)cc1	0	-2	50*	9
CC(=O)N1CCc2cc(S(=O)(=O)NCCN3CCC(C)CC3)ccc21	1	1	-2	0
CC(=O)N1CCN(CC(=O)NC(=O)Nc2ccc3c(c2)OCCO3)CC1	x	x	-2	x
COc1cc2c(cc1OC)CN(C(=O)COc1ccccc1[N+](=O)[O-])CC2	x	x	2	x
Cc1ccc(O)c(Nc2nc(-c3ccccc3)nc3ccccc23)c1	x	x	-3	x
O=C(NNC(=O)c1cccc(-n2cnnn2)c1)c1ccccc1	1	0	0	11
CN1CCN(c2nc(-c3ccccc3)c3cc(Cl)ccc3n2)CC1	25	57*	u	3
CC(C)NS(=O)(=O)c1ccc(OCC(=O)Nc2ccc(F)cc2)cc1	0	3	6	-5
N#C/C(=C\c1cccs1)C(=O)Nc1ccccn1	-4	-18	26*	16
COc1ccc(OC)c(N2C(=O)CC(Cc3ccc(Cl)cc3)C2=O)c1 (stereo unspecified)	-2	0	-3	7
COCCNC(=O)/C(C#N)=C/c1ccc(-c2ccc(S(=O)(=O)N3CCOCC3)cc2)o1	9	24	15*	2
COc1ccccc1NS(=O)(=O)c1cccc(C(=O)N2CC(C)OC(C)C2)c1 (stereo unspecified)	x	x	0	x
Cc1cccn2c(=O)c3cc(C(=O)NCCc4ccccc4)sc3nc12	x	x	0	x
S=c1[nH]cc(-c2ccccc2)n1-c1ccccc1Cl	12	32	-1	12
Cc1nc(C)c(-c2csc(Nc3cccc(O)c3)n2)s1	0	-3	-5	51*
Cc1ccc(C(C(=O)NC(C)(C)C)N(Cc2cccnc2)C(=O)C(=O)NC2CCCCC2)o1 (stereo unspecified)	2	-2	7	26
Cc1cccc(N=C2NC(=O)/C(=C/C=C/c3ccco3)S2)c1	5	-14	-5	29
SMILES	Runt-CBFb FRET	Runt-SMMHC FRET	RanGTP-Imp inh	Hck Nef HTS
CCC(=O)Nc1nnc(SCc2ccc(F)cc2)s1	-3	10	-2	7
N=c1c(C(=O)NC2CCCC2)cc2c(=O)n3ccccc3nc2n1C1CCCC1	11	-21	182*	122*
CC1(C)CC(NC(=O)C2CCC(=O)N(C3CC3)C2)CC(C)(C)C1 (stereo unspecified)	x	x	2	x
Cc1ccc(C(=O)Nc2c3c(nn2C(C)(C)C)CS(=O)(=O)C3)cc1C	98*	6	-2	2
C=CCc1cccc(/C=N/NC(=O)c2ccccc2OC)c1O	2	2	39*	8
CC(=O)N1CCC(=NNC(=O)c2cccs2)CC1	-2	0	2	7
CCN(CC)CC(=O)N1CCCC(N2CCN(c3cccc(C(F)(F)F)c3)CC2)C1 (stereo unspecified)	x	x	4	x
Clc1ccc2nc(N3CCNCC3)nc(-c3ccccc3)c2c1	39	89*	4	7
CCC(CC)COC(=O)C1=C(C)NC(=O)NC1c1ccc(N(C)C)cc1 (stereo unspecified)	x	x	16*	x
Cc1ccc(C(=O)N2CC(=O)Nc3ccc(F)cc3C2c2ccccc2)cc1 (stereo unspecified)	x	x	-1	x

Assay outcomes: PubChem BioAssay, several laboratories
